Reference: ChEMBL document CHEMBL1177703, “Design and synthesis of novel xyloketal derivatives and their vasorelaxing activities in rat thoracic aorta and angiogenic activities in zebrafish angiogenesis screen” (J Med Chem, 2010)
Counter-ions that a name gives are not always drawn. Calls of active or inactive are those of the source. The rule behind the calls is not given here.

Key:
Aorta [1] = test: Vasorelaxant activity in Sprague-Dawley rat endothelium intact thoracic aortic rings assessed as inhibition of KPSS-induced contraction; format: functional, tissue-based
Summary of the method: (§1)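 Rat thoracic aortic rings (2-3 mm) held in Krebs bicarbonate at 37 °C, pH 7.4, gassed with 95% O2/5% CO2. Endothelium accepted as intact with >80% relaxation to 1 μM ACh after 1 μM phenylephrine, and as denuded with no ACh response. Rings precontracted with KCl (30 mM intact, 25 mM denuded). Cumulative curves 0.5-200 μM, vehicle 2% DMSO, one curve per ring; EC50 derived.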

Aorta [2] = test: Vasorelaxant activity in Sprague-Dawley rat endothelium denuded thoracic aortic rings assessed as inhibition of KCL-induced contraction; format: functional, tissue-based; summary of the method: as §1
HUVEC [3] = test: Cytotoxicity against HUVEC assessed as cell viability > 200 uM after 24 hrs by MTT assay; format: cell-based; conditions: human
Danio rerio [4] = species: Danio rerio; test: Angiogenic activity in zebrafish embryo at 100 uM after 72 hrs by microscopical analysis
HUVEC [5] = test: Induction of nitric oxide production in HUVEC at 20 uM after 24 hrs by griess reaction; format: functional, cell-based; conditions: Homo sapiens
Summary of the method: (§2)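 HUVECs preincubated 24 h with 20 μM compound, alone or together with 100 μM L-NAME. Nitrite in 100 μL medium mixed 1:1 with Griess reagent for 15 min, absorbance read at 540 nm, quantified against a NaNO2 standard curve run with each experiment. Samples in triplicate; mean ± SD, n = 6.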

HUVEC [6] = test: Induction of nitric oxide production in HUVEC at 20 uM after 24 hrs by griess reaction in presence of L-NAME; format: functional, cell-based; conditions: Homo sapiens; summary of the method: as §2
HUVEC [7] = test: Protection against oxidatively modified low density lipoprotein-induced cell injury in HUVEC assessed as cell viability at 20 uM pretreated for 30 mins before oxLDL challenge measured after 24 hrs by MTT assay; format: functional, cell-based; conditions: Homo sapiens
Summary of the method: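 HUVECs pretreated 30 min with 20 μM compound, then given oxLDL (150 μg/mL) or vehicle for 24 h. MTT added and absorbance read at 570 nm after 4 h. Mean ± SD, n = 6.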

Danio rerio [8] = species: Danio rerio; test: Angiogenic activity in zebrafish embryo after 72 hrs by microscopical analysis

Structure (SMILES) | EC50 (Aorta [1]) [µM] | EC50 (Aorta [2]) [µM] | Activity (HUVEC [3]) | Angiogenic activity (Danio rerio [4]) | Activity (HUVEC [5]) | Activity (HUVEC [6]) | Activity (HUVEC [7]) | Angiogenic activity (Danio rerio [8])
CNC(=O)c1c(O)c2c(c3c1O[C@@]1(C)OC[C@H](C)[C@H]1C3)O[C@@]1(C)OC[C@H](C)[C@H]1C2 | 9 | 15 | Non-toxic | Active |  |  |  | 
COC(=O)C(C)NC(=O)c1c(O)c2c(c3c1O[C@@]1(C)OC[C@H](C)[C@H]1C3)O[C@@]1(C)OC[C@H](C)[C@H]1C2 (stereo partly drawn) | 5 | 13 | Non-toxic | Active |  |  |  | 
C[C@H]1CO[C@]2(C)Oc3c(c4c(c5c3C[C@@H]3[C@@H](C)CO[C@]3(C)O5)C[C@@H]3[C@@H](C)CO[C@]3(C)O4)C[C@H]12 | 12 | 31 | Non-toxic | Active | Active | inactive |  | 
COC1(C)CCc2c(c3c(c4c2OC(C)(OC)CC4)OC(C)(OC)CC3)O1 (stereo not drawn) | 65 | 118 | Non-toxic | Active |  |  |  | 
C[C@H]1CO[C@]2(C)Oc3c(c(O)c(Cc4c(O)c5c(c6c4O[C@@]4(C)OC[C@H](C)[C@H]4C6)O[C@@]4(C)OC[C@H](C)[C@H]4C5)c4c3C[C@@H]3[C@@H](C)CO[C@]3(C)O4)C[C@H]12 | 87 | > 200 | Non-toxic | Active |  |  |  | 
CC1COC2(C)Oc3cc(O)cc(O)c3CC12 (racemic) | 39 | 66 | Non-toxic | Active |  |  | Active | 
CC1COC2(C)Oc3c(c4c(c5c3CC3C(C)COC3(C)O5)CC3C(C)COC3(C)O4)CC12 (racemic) | 6 | 11 | Non-toxic | Active |  |  | Active | 
CC1COC2(C)Oc3cc(O)c4c(c3CC12)OC1(C)OCC(C)C1C4 (racemic) [(+/-)-XYLOKETAL B] | 19 | 41 | Non-toxic | Active |  |  | Active | Dose-dependent effect
C[C@H]1CO[C@]2(C)Oc3ccc4c(c3C[C@H]12)O[C@@]1(C)OC[C@H](C)[C@H]1C4 [DEHYDROXY XYLOKETAL B] | 55 | 72 | Non-toxic |  |  |  |  | 
C[C@H]1CO[C@]2(C)Oc3cccc(O)c3C[C@H]12 [DEHYDROXY XYLOKETAL H] | 128 | > 200 | Non-toxic |  |  |  |  | 
Cc1cc2c(c3c1C[C@@H]1[C@@H](C)CO[C@]1(C)O3)C[C@@H]1[C@@H](C)CO[C@]1(C)O2 [METHYL XYLOKETAL B] | 40 | 52 | Non-toxic | Active | Active | inactive | Active | 
C[C@H]1CO[C@]2(C)Oc3c(c(O)c(C(=O)O)c4c3C[C@@H]3[C@@H](C)CO[C@]3(C)O4)C[C@H]12 [XYLOKETAL B ACID] | > 200 | > 200 | Non-toxic |  |  |  |  | 
C=C=CCOc1cc2c(c3c1C[C@@H]1[C@@H](C)CO[C@]1(C)O3)C[C@@H]1[C@@H](C)CO[C@]1(C)O2 [XYLOKETAL B ALLENIC ETHER] | 12 | 11 | Non-toxic | Active |  |  | Active | 
CCCCOc1cc2c(c3c1C[C@@H]1[C@@H](C)CO[C@]1(C)O3)C[C@@H]1[C@@H](C)CO[C@]1(C)O2 [XYLOKETAL B BUTYL ETHER] | 111 | > 200 | Non-toxic |  |  |  |  | 
C[C@H]1CO[C@]2(C)Oc3cc(OC/C=C/c4ccccc4)c4c(c3C[C@H]12)O[C@@]1(C)OC[C@H](C)[C@H]1C4 [XYLOKETAL B CINNAMYL ETHER] | 64 | > 200 | Non-toxic |  |  |  |  | 
C[C@H]1CO[C@]2(C)Oc3c(c(O)c(C(N)=O)c4c3C[C@@H]3[C@@H](C)CO[C@]3(C)O4)C[C@H]12 [XYLOKETAL B FORMAMIDE] | 3 | 10 | Non-toxic | Active |  |  |  | 
CCCCCCOc1cc2c(c3c1C[C@@H]1[C@@H](C)CO[C@]1(C)O3)C[C@@H]1[C@@H](C)CO[C@]1(C)O2 [XYLOKETAL B HEXYL ETHER] | > 200 | > 200 | Non-toxic |  |  |  |  | 
COc1cc2c(c3c1C[C@@H]1[C@@H](C)CO[C@]1(C)O3)C[C@@H]1[C@@H](C)CO[C@]1(C)O2 [XYLOKETAL B METHYL ETHER] | 17 | 33 | Non-toxic | Active | Active | inactive | Active | 
COC(=O)c1c(O)c2c(c3c1O[C@@]1(C)OC[C@H](C)[C@H]1C3)O[C@@]1(C)OC[C@H](C)[C@H]1C2 [XYLOKETAL B METHYL FORMATE] | 8 | 14 | Non-toxic | Active |  |  |  | 
C#CCOc1cc2c(c3c1C[C@@H]1[C@@H](C)CO[C@]1(C)O3)C[C@@H]1[C@@H](C)CO[C@]1(C)O2 [XYLOKETAL B PROPARGYL ETHER] | 23 | 22 | Non-toxic | Active | Active | inactive | Active | 
CCCOc1cc2c(c3c1C[C@@H]1[C@@H](C)CO[C@]1(C)O3)C[C@@H]1[C@@H](C)CO[C@]1(C)O2 [XYLOKETAL B PROPYL ETHER] | 43 | 77 | Non-toxic | Active |  |  | Active | 
COc1cc(OC)c2c(c1)O[C@@]1(C)OC[C@H](C)[C@H]1C2 [XYLOKETAL H DIMETHYL ESTER] | 37 | 80 | Non-toxic |  |  |  |  | 
